Source: PubChem BioAssay (The Scripps Research Institute Molecular Screening Center)
The list is not random: actives were taken first. Their share in the collection is about 2.2%.
CHRM1 antagonist: blocks human M1 muscarinic receptor | AID 588852 | P11229 | hit rate 1.3% among 360,000 | inhibition, % at 3 µM | CHO-K1 hM1, Fluo-8 calcium fluorescence, ACh EC80 antagonist;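 active = percent inhibition above its own plate's cutoff, namely the mean of that plate's compound wells plus 3 SD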;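 note: peak over basal fluorescence ratio during 140 s after agonist addition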
M1 ag: human M1 muscarinic receptor agonism | AID 588814 | CHO-K1 hM1, Fluo-8 calcium fluorescence, agonist mode; 0% DMSO, 100% acetylcholine EC100 | P11229 | hit rate 0.33% among 360,000 | activation, % at 3 µM;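 active = activation above the run's mean compound activation plus 3 SD, cut at about 16% in these data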;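 note: peak over basal fluorescence ratio within a 140 s kinetic read after compound addition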
CHRM5 antagonist: blocks acetylcholine activation of human M5 receptor; CHO-hM5 cells, Fluo-8 calcium fluorescence, ACh EC80; inhibition, % at 3 µM; hit rate 0.59% among 360,000;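 active = inhibition above a per-plate cutoff, the mean of that plate's test compounds plus 3 SD, cut at about 27% in these data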
Target sequence (P08912 whole entry, looked up): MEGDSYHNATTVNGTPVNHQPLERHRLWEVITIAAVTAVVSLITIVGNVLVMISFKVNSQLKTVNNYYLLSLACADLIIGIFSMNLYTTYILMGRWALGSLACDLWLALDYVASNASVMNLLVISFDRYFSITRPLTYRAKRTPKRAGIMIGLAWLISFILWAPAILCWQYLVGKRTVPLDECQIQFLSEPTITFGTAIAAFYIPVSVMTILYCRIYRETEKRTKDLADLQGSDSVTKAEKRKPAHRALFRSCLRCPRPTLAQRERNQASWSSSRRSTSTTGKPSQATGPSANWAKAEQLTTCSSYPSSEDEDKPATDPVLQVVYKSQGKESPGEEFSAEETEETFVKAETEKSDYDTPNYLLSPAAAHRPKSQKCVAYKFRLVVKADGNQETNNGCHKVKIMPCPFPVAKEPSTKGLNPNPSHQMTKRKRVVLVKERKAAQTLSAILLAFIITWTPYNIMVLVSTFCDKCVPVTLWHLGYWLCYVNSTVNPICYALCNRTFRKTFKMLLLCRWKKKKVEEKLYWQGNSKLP
M5 PAM: positive allosteric modulators of human muscarinic M5 receptor; P08912; CHO-K1 hM5, Fluo-8 calcium, ACh EC20 PAM; 0% = ACh EC20, 100% = ACh EC100; activation, % at 3 µM; hit rate 0.3% among 360,000; AID 624038;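 active = activation above the run cutoff, the mean activation of all test compounds plus 3 SD, cut at about 18% in these data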
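system = human M5 receptor in CHO-K1 cells | reagent = EC20 acetylcholine as agonist stimulus | compound dosing = single-point, 3 µM nominal | incubation = Fluo-8 loading 80 min at 37 °C plus 30 min room temperature | detection = Fluo-8 calcium dye fluorescence, kinetic read | benchmarks = low control EC20 acetylcholine (0%), high control EC100 acetylcholine (100%)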
M5 ag: agonists of human muscarinic M5 receptor (CHRM5) | AID 624037 | CHO-K1 hM5 cells, Fluo-8 calcium fluorescence; 0% DMSO wells, 100% maximal acetylcholine response | activation, % at 3 µM | P08912 | hit rate 0.19% among 360,000;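 active = activation above the run's mean over test compounds plus 3 SD, cut at about 23% in these data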;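 note: signal is peak over basal fluorescence ratio across the kinetic read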
CHRM1 PAM: positive allosteric modulators of human M1 muscarinic receptor | P11229 | CHO-K1 hM1, Fluo-8 calcium fluorescence, ACh EC20; 0% = ACh EC20, 100% = maximal ACh | activation, % at 3 µM | hit rate 0.088% among 360,000 | AID 588819; in the data active = activation above about 19%, passing the limit was not always enough
Large screens that a line does not name were inactive.

Cc1ccc(-c2csc(NC(=O)c3ccco3)n2)cc1C	M5 ag 26
CCC(C)(C)c1ccc(OCCCC[n+]2cccc(C)c2C)c(C(C)(C)CC)c1	CHRM1 antagonist 73.2, CHRM5 antagonist 47.0
O=C(O)c1ccccc1CSc1ncccc1C(=O)O	none
CC(C(=O)Nc1ccc2c(c1)OCCO2)c1ccc([N+](=O)[O-])cc1 (configuration not stated)	M1 ag 42, M5 ag 32
Nc1nc2ccccc2cc1C(=O)NCc1ccc(-c2ccccc2)cc1	CHRM5 antagonist 31 (no result: CHRM1 antagonist, M1 ag, CHRM1 PAM)
Cc1ccc(-n2cc(-c3ccccc3)c3c(N4CCN(C)CC4)ncnc32)cc1	none
N#Cc1ccc(OCC(=O)N/N=C2\CCc3ccccc32)cc1	M5 PAM 18.4
CN(C)CC(O)COC(c1ccc(Cl)cc1)c1ccc(Cl)cc1 (configuration not stated)	CHRM1 antagonist 40.9
CCCCC(=O)Nc1ncc(S(=O)(=O)c2ccc([N+](=O)[O-])cc2)s1	M1 ag 23
CC(OCCN1CCCC1)(c1ccc(F)cc1)c1ccc(F)cc1	CHRM1 antagonist 92, CHRM5 antagonist 36
COc1cccc(C(=O)OCCN2CCCCC2)c1	CHRM5 antagonist 30.1
Cc1nc(C(=O)N2CCCC(C(=O)c3cccc(OC(C)C)c3)C2)cs1 (configuration not stated)	none
CC(=O)c1ccc2c(c1)N(C)c1ccccc1S2	none
CC(=O)Nc1ccc(NC(=O)C(C)OC(=O)c2ccc(S(=O)(=O)N3CCCCC3)cc2)cc1 (configuration not stated)	none
C/C(=N\NC(=O)c1cccc(C)c1)c1ccc(N2CCOCC2)cc1	M5 PAM 19
Cc1ccc(Cl)cc1N1CCN(CC(O)COCc2ccco2)CC1 (configuration not stated)	none
O=[N+]([O-])c1ccc(Cl)c(CN2CCN(c3ncccn3)CC2)c1	none
COc1ccc(Br)cc1CN(C)C(=O)CNC(=O)c1ccc2ccccc2c1	CHRM1 antagonist 29
COc1ccc(CC(NC(C)=O)C(=O)NC2CCN(C(=O)c3ccccc3F)CC2)cc1 (configuration not stated)	none
CCc1nn(C(C)C(=O)NCCN2CCCCCC2)c(=O)c2cc3occc3n12 (configuration not stated)	CHRM1 antagonist 37.9
C=CCN(c1ccccc1)S(=O)(=O)c1cccc(C(=O)NCC(c2ccccc2OC)N2CCCC2)c1 (configuration not stated)	CHRM1 antagonist 50.4
COc1ccc(C(C(=O)OC(C)CN(C)C)c2ccccc2)cc1 (configuration not stated)	CHRM1 antagonist 32
Cc1cccc(NC(=O)CSc2nc3c([nH]c4ccccc43)c(=O)n2C)c1	none
CCOC(=O)C1CCCN(C(=O)c2ccc(-c3ccc([N+](=O)[O-])cc3)o2)C1 (configuration not stated)	M1 ag 39
O=C(COC(=O)c1c2c(nc3ccccc13)CCCC2)Nc1ccc2c(c1)OCO2	CHRM1 antagonist 32.2
Cc1c(N2C(=O)/C(=C/c3ccc(N(C)C)cc3)N(C)C2=S)c(=O)n(-c2ccccc2)n1C	M5 ag 34
CC(C)CNS(=O)(=O)c1ccc(CCC(=O)Nc2cc(Cl)ccc2Oc2ccccc2)cc1	none
Cc1ccc(-n2cc(-c3ccccc3)c3c(N4CCOCC4)ncnc32)cc1	CHRM1 antagonist 43.0
O=C(COC(=O)/C=C/c1cccc(C(F)(F)F)c1)NCCN1C(=O)CSC1=O	none
C/C(=N\NC(=O)c1ccc(F)cc1)c1ccc(N2CCOCC2)cc1	none
COc1ccc(C2N(Cc3ccccc3)CCN2Cc2ccccc2)cc1[N+](=O)[O-]	none
